From ChEMBL document CHEMBL1212890, “Synthesis and biological evaluation of tetracyclic fluoroquinolones as antibacterial and anticancer agents” (Bioorg Med Chem, 2010)
Values after ≈ are worked out from the molar mass of the structure shown. Active and inactive are the calls of the source. No cut-off for these calls is given here.

What was measured:
A549 = experiment: Cytotoxicity against human A549 cells after 72 hrs by MTT assay; assay type: functional, cell-based; settings: A549, 72 h
Outline: (§1)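 Cells kept in medium with 2 mM glutamine and 10% FBS at 37 °C, 5% CO2. Compounds dissolved in DMSO just before addition (final ≤0.1% v/v; same solvent in controls). After 72 h exposure, viability read by MTT. Triplicates, ≥3 independent experiments. Dose–response fitted with single or double Hill functions; IC50 extrapolated from curves.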

Acinetobacter baumannii [1] = experiment: Antimicrobial activity against Acinetobacter baumannii ATCC 19606 after 24 hrs by broth microdilution method; assay type: functional; settings: ATCC 19606, 24 h
Outline: (§2)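 Broth dilution method. H. influenzae grown in Haemophilus Test Medium, other bacteria in Mueller Hinton Broth. Compounds dissolved in DMSO and diluted in growth medium. Incubated 24 h at 37 °C. MIC is the lowest concentration inhibiting reproduction of the organism. Drug-free tubes served as growth controls, organism-free tubes as purity controls, and solvent-only tubes as controls.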

MCF7 [2] = experiment: Cytotoxicity against human MCF7 cells after 72 hrs by MTT assay; assay type: functional, cell-based; settings: MCF7, 72 h; outline: as §1
Pseudomonas aeruginosa [3] = experiment: Antimicrobial activity against Pseudomonas aeruginosa ATCC 9027 after 24 hrs by broth microdilution method; assay type: functional; settings: ATCC 9027, 24 h; outline: as §2
Haemophilus influenzae = experiment: Antimicrobial activity against Haemophilus influenzae ATCC 19418 after 24 hrs by broth microdilution method; assay type: functional; settings: ATCC 19418, 24 h; outline: as §2
Escherichia coli [4] = experiment: Antimicrobial activity against quinolone and penicillin-resistant Escherichia coli after 24 hrs by broth microdilution method; assay type: functional
Outline: (§3)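 Broth dilution in Mueller Hinton Broth; compounds dissolved in DMSO and diluted in growth medium. […] Drug-free tubes served as growth controls and organism-free tubes as purity controls, with solvent-only controls included. Ciprofloxacin, levofloxacin, moxifloxacin and gemifloxacin were the reference drugs.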

[5] = Cytotoxicity against human HDF after 72 hrs by MTT assay; assay type: cell-based; outline: as §1
[6] = Inhibition of Escherichia coli DNA topoisomerase-4-mediated decatenation of kinetoplast DNA by electrophoresis
Pseudomonas aeruginosa [7] = experiment: Antimicrobial activity against quinolone and penicillin-resistant Pseudomonas aeruginosa after 24 hrs by broth microdilution method; assay type: functional; outline: as §3
[8] = tested on: Staphylococcus epidermidis; experiment: Antimicrobial activity against Staphylococcus epidermidis ATCC 12228 after 24 hrs by broth microdilution method; assay type: functional; settings: ATCC 12228, 24 h; outline: as §2
Escherichia coli [9] = experiment: Antimicrobial activity against Escherichia coli ATCC 8739 after 24 hrs by broth microdilution method; assay type: functional; settings: ATCC 8739, 24 h; outline: as §2
Staphylococcus aureus [10] = experiment: Antimicrobial activity against quinolone and penicillin-resistant Staphylococcus aureus SAR72 after 24 hrs by broth microdilution method; assay type: functional; outline: as §3
Bacillus subtilis = experiment: Antimicrobial activity against Bacillus subtilis ATCC 6633 after 24 hrs by broth microdilution method; assay type: functional; settings: ATCC 6633, 24 h; outline: as §2
[11] = tested on: Staphylococcus epidermidis; experiment: Antimicrobial activity against quinolone and penicillin-resistant Staphylococcus epidermidis SER after 24 hrs by broth microdilution method; assay type: functional; outline: as §3
[12] = Inhibition of Escherichia coli DNA gyrase-mediated supercoiling of pBR322 using bromothymol blue by electrophoresis
Outline: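 E. coli gyrase supercoiling of relaxed pBR322 in 35 mM Tris–HCl pH 7.5, 24 mM KCl, 4 mM MgCl2, 2 mM DTT, 1.8 mM spermidine, 1 mM ATP, 6.5% glycerol, 0.1 mg/mL albumin. Incubated 30 min at 37 °C, stopped with chloroform/isoamyl alcohol, run on 1% agarose and gel-quantitated. IC50 is the concentration halving supercoiling versus drug-free control. ≥3 independent experiments.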

Acinetobacter baumannii [13] = experiment: Antimicrobial activity against quinolone and penicillin-resistant Acinetobacter baumannii after 24 hrs by broth microdilution method; assay type: functional; outline: as §3
Staphylococcus aureus [14] = experiment: Antimicrobial activity against Staphylococcus aureus ATCC 6538 after 24 hrs by broth microdilution method; assay type: functional; settings: ATCC 6538, 24 h; outline: as §2
Staphylococcus aureus [15] = experiment: Antimicrobial activity against quinolone and penicillin-resistant Staphylococcus aureus SAR4790 after 24 hrs by broth microdilution method; assay type: functional; outline: as §3
MCF7 [16] = experiment: Induction of cell death in human MCF7 cells at 5 uM after 48 hrs using Hoechst 33342/PI staining by microscopy; assay type: functional, cell-based
Outline: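 MCF-7 cells exposed to compound for 48 h, then stained with Hoechst 33342/PI. Cell death quantified by fluorescence microscopy as percent values. Means of three separate experiments.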

MCF7 [17] = experiment: Induction of apoptosis in human MCF7 cells assessed as p53 accumulation after 24 hrs by Western blotting
MCF7 [18] = experiment: Induction of apoptosis in human MCF7 cells assessed as caspase-7 activation at 5 uM after 24 hrs by Western blotting

Structure (SMILES)	IC50 (A549) [µM]	MIC (Acinetobacter baumannii [1]) [µg/mL]	IC50 (MCF7 [2]) [µM]	MIC (Pseudomonas aeruginosa [3]) [µg/mL]	MIC (Haemophilus influenzae) [µg/mL]	MIC (Escherichia coli [4])	IC50 [5] [µM]	IC50 [6] [µg/mL]	MIC (Pseudomonas aeruginosa [7])	MIC [8] [µg/mL]	MIC (Escherichia coli [9]) [µg/mL]	MIC (Staphylococcus aureus [10]; SAR72, 24 h) [µg/mL]	MIC (Bacillus subtilis) [µg/mL]	MIC [11]	IC50 [12] [µg/mL]	MIC (Acinetobacter baumannii [13])	MIC (Staphylococcus aureus [14]) [µg/mL]	MIC (Staphylococcus aureus [15]; SAR4790, 24 h) [µg/mL]	further results
O=C(O)c1cn(C2CC2)c2c(cc(F)c3c2[nH]c2ccsc23)c1=O	6.4	3 (≈ 8.76 µM)	4.4	50 (≈ 146 µM)	0.015 (≈ 0.0438 µM)	> 100 µg/mL	> 10	100 (≈ 292 µM)	> 100 µg/mL	0.03 (≈ 0.0876 µM)	1.5 (≈ 4.38 µM)	12 (≈ 35.1 µM)	0.003 (≈ 0.00876 µM)	50 µg/mL (≈ 146 µM)	1.1 (≈ 3.21 µM)	> 100 µg/mL	0.03 (≈ 0.0876 µM)	> 100	
O=C(O)c1cn(C2CC2)c2c(cc(F)c3c4ccccc4[nH]c32)c1=O	6.4	12 (≈ 35.7 µM)	3.6	> 100	0.03 (≈ 0.0892 µM)	> 100 µg/mL	> 10	35 (≈ 104 µM)	inactive	0.15 (≈ 0.446 µM)	50 (≈ 149 µM)	12 (≈ 35.7 µM)	0.015 (≈ 0.0446 µM)	> 100 µg/mL	1.7 (≈ 5.05 µM)	> 100 µg/mL	0.3 (≈ 0.892 µM)	> 100	
COc1c(N2C[C@@H]3CCCN[C@@H]3C2)c(F)cc2c(=O)c(C(=O)O)cn(C3CC3)c12 [MOXIFLOXACIN]		0.15 (≈ 0.374 µM)		0.7 (≈ 1.74 µM)	0.03 (≈ 0.0747 µM)			5 (≈ 12.5 µM)	> 100 µg/mL	0.07 (≈ 0.174 µM)	0.03 (≈ 0.0747 µM)	12 (≈ 29.9 µM)	0.015 (≈ 0.0374 µM)	50 µg/mL (≈ 125 µM)	0.85 (≈ 2.12 µM)	50 µg/mL (≈ 125 µM)	0.03 (≈ 0.0747 µM)	50 (≈ 125 µM)	
Cc1c2ccncc2c(C)c2c1[nH]c1ccccc12 [ELLIPTECINE]	3.4		1.6				> 10												
O=C(O)c1cn(C2CC2)c2c(cc(F)c3c4ccc(F)cc4[nH]c32)c1=O	3.5	12 (≈ 33.9 µM)	0.8	> 100	0.15 (≈ 0.423 µM)	> 100 µg/mL	> 10	28 (≈ 79 µM)	inactive	0.07 (≈ 0.198 µM)	25 (≈ 70.6 µM)	1.5 (≈ 4.23 µM)	0.003 (≈ 0.00847 µM)	3 µg/mL (≈ 8.47 µM)	1.8 (≈ 5.08 µM)	> 100 µg/mL	0.07 (≈ 0.198 µM)	> 100	Activity (MCF7 [16]): Active; Activity (MCF7 [17]): Active; Activity (MCF7 [18]): Active
COc1ccc2c(c1)[nH]c1c2c(F)cc2c(=O)c(C(=O)O)cn(C3CC3)c21	4.9	50 (≈ 136 µM)	2.4	> 100	1.5 (≈ 4.09 µM)	inactive	> 10	48 (≈ 131 µM)	inactive	3 (≈ 8.19 µM)	> 100	> 100	0.07 (≈ 0.191 µM)	> 100 µg/mL	4.8 (≈ 13.1 µM)	> 100 µg/mL	3 (≈ 8.19 µM)	> 100	
C[C@H]1COc2c(N3CCN(C)CC3)c(F)cc3c(=O)c(C(=O)O)cn1c23.C[C@H]1COc2c(N3CCN(C)CC3)c(F)cc3c(=O)c(C(=O)O)cn1c23.O [LEVOFLOXACIN]		0.15		0.3	0.15	25 µg/mL			50 µg/mL	0.15		25	0.03	> 100 µg/mL		> 100 µg/mL	0.07	100	
O=C(O)c1cn(C2CC2)c2cc(N3CCNCC3)c(F)cc2c1=O [CIPROFLOXACIN]		0.7 (≈ 2.11 µM)		0.07 (≈ 0.211 µM)	0.15 (≈ 0.453 µM)			4.6 (≈ 13.9 µM)		0.07 (≈ 0.211 µM)		100 (≈ 302 µM)	0.03 (≈ 0.0905 µM)	100 µg/mL (≈ 302 µM)	0.34 (≈ 1.03 µM)	> 100 µg/mL	0.3 (≈ 0.905 µM)	> 100	
Cc1ccc2c(c1)[nH]c1c2c(F)cc2c(=O)c(C(=O)O)cn(C3CC3)c21	> 10	> 100	> 10	> 100	> 100	inactive	> 10	> 300	inactive	> 100	> 100		0.07 (≈ 0.2 µM)	inactive	3 (≈ 8.56 µM)	inactive	> 100		MIC (Staphylococcus aureus [10]): inactive; MIC (Staphylococcus aureus [15]): inactive
COc1c(C)cc2c([nH]c3c2c(F)cc2c(=O)c(C(=O)O)cn(C4CC4)c23)c1C	3	> 100	1.7	> 100	6 (≈ 15.2 µM)	inactive	> 10	31 (≈ 78.6 µM)	inactive	25 (≈ 63.4 µM)	> 100	> 100	0.07 (≈ 0.177 µM)	> 100 µg/mL	> 30	inactive	6 (≈ 15.2 µM)	> 100	
CO/N=C1\CN(c2nc3c(cc2F)c(=O)c(C(=O)O)cn3C2CC2)CC1CN (stereo not given) [GEMIFLOXACIN]		0.3 (≈ 0.77 µM)		0.07 (≈ 0.18 µM)	0.015 (≈ 0.0385 µM)	50 µg/mL (≈ 128 µM)			> 100 µg/mL	0.015 (≈ 0.0385 µM)	0.015 (≈ 0.0385 µM)	6 (≈ 15.4 µM)	0.007 (≈ 0.018 µM)	50 µg/mL (≈ 128 µM)		100 µg/mL (≈ 257 µM)	0.015 (≈ 0.0385 µM)	50 (≈ 128 µM)	
